High-throughput results (PubChem)
mABHD4 FP – inhibits mouse alpha/beta hydrolase domain 4; Q8VD66; 0.54% of 370,000 active; AID 720543; inhibition, % at 8.92 µM; purified mABHD4, FP-Rh probe fluorescence polarization;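 active means inhibition exceeding the mean over every tested compound plus 3 SD, cut at about 30% in these data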;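 further: 0% = plate median of compound wells and 100% = S159A mutant with DMSO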
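Doses – 8.92 µM, single dose · Material – wild-type mouse ABHD4 protein · Replication – single well per compound (singlicate) · Measure – percent inhibition of probe binding, normalized to plate controls · Schedule – 45 min compound pre-incubation plus 60 min probe step, 25 °C · Detection – fluorescence polarization with parallel and perpendicular emission, 525/598 nm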
HTRA1 inh – HTRA1 (human) protease inhibition. inhibition, % at 5.96 µM. 0.5% of 340,000 active. Q92743. recombinant HTRA1, FP-rhodamine activity-based probe, fluorescence polarization; in the data active means inhibition above about 36%;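 further: 0% = enzyme with DMSO and 100% = wells lacking enzyme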
TCR CD3 inh – human TCR-CD3 binding inhibition; TAMRA-labeled TCR probe fluorescence, biochemical; inhibition, % at 9.4 µM; 0.37% of 360,000 active; in the data active means inhibition above about 19%;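 further: recombinant mutant TCR 2C K166C tagged with TAMRA read by polarization; 0% = receptor in buffer alone and 100% = receptor with positive control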
DDE Tn7 FP inh – disrupts Tn7 cyclic peptide binding to fibrin D-Dimer-E complex; P02675; FP displacement of FITC-Tn7 peptide from fibrin DD(E); 0% = median of compound wells per plate; inhibition, % at 8.3 µM; 0.13% of 370,000 active; AID 720508;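 active means inhibition above the mean of compounds falling within the control limits plus 3 SD of them, cut at about 14% in these data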;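 further: 0% = plate median of compound wells and 100% = 10 µM Aha-Tn7 peptide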
Target sequence (P02675 whole entry, looked up): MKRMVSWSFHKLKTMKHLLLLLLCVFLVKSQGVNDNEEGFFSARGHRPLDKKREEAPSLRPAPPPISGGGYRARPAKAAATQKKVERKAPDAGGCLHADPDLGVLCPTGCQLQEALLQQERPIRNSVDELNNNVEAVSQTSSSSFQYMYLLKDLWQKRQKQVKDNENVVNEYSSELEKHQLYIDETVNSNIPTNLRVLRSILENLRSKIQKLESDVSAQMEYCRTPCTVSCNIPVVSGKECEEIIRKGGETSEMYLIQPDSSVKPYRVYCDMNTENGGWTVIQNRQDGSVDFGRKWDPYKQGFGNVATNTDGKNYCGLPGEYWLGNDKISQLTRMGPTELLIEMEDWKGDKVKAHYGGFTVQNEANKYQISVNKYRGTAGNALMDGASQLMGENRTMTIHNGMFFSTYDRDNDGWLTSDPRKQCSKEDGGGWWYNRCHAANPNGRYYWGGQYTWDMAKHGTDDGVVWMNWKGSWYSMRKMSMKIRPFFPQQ
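system = human fibrin DD(E) protein | quantity = DD(E) 2 µM final | medium = Tris/NaCl/CaCl2 buffer, pH 7.8 | also added = labelled Tn7 tracer, 0.1 µM | compound dosing = single point at 8.3 µM | timing = compound with protein 10 min, then 3 h after probe, room temperature | signal = FP measurement | benchmarks = Aha-Tn7 high control | repeats = one replicate per compound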
Tn6 DDE FP – disrupts Tn6 cyclic peptide binding to fibrin D-Dimer-E complex; Fibrin DD(E) TRITC-Tn6 fluorescence polarization displacement; 0.21% of 370,000 active; inhibition, % at 8.3 µM;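 active means inhibition above a per-campaign cutoff: mean of compounds within control limits plus 3 SD, cut at about 15% in these data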;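 further: 0% = median of all compound wells on the plate and 100% = blocking peptide control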
ABHD4 confirm – confirmation of mouse ABHD4 inhibitors. inhibition, % at 8.92 µM. purified mABHD4, FP-Rh probe fluorescence polarization. 55% of 1,800 active. shares compounds with mABHD4 FP;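 active means mean inhibition across replicates above the hit cutoff set in the primary screen, cut at about 30% in these data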;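 further: 0% = wild-type ABHD4 with DMSO and 100% = catalytically dead S159A mutant with DMSO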
Starred values were filed as active, the others as inactive; ! = not confirmed by another sample. Most compounds without a hit are left out; they make up all but 1.3% or so of the library.

What do the screens show for `CCCCNc1c(-c2ccc(OC)c(SC(C)CC)c2)nc2ccc(C)cn12` (stereo unspecified)?
mABHD4 FP: 34.1*!; HTRA1 inh: -11.7; TCR CD3 inh: -5.2; DDE Tn7 FP inh: 1.5; Tn6 DDE FP: -5.6; ABHD4 confirm: 38.2*

What do the screens show for `O=c1cc(CSc2ccc(Cl)cc2)[nH]c2[nH]n(-c3ccccc3)c(=O)c12`?
mABHD4 FP: 46.9*; HTRA1 inh: 20.4; TCR CD3 inh: 9.7; DDE Tn7 FP inh: 3.4; Tn6 DDE FP: -2.3; ABHD4 confirm: 26.2

How did CC1(C)Nc2ccc(O)cc2-c2c1ssc2=S do in these assays?
mABHD4 FP: 36.6*; HTRA1 inh: 19.8; TCR CD3 inh: -4.4; DDE Tn7 FP inh: -5.1; Tn6 DDE FP: 5.9; ABHD4 confirm: 32.5*

Results for Cc1cc(Cl)c2ccc3ccccc3c2n1 ?
mABHD4 FP: -2.9; HTRA1 inh: 1.2; TCR CD3 inh: 2.6; DDE Tn7 FP inh: 6.7; Tn6 DDE FP: 1.7

How did CS(=O)(=O)Oc1ccc(/C=N/NC(=O)c2ccncc2)cc1 do in these assays?
mABHD4 FP: -0.1; HTRA1 inh: 7.5; TCR CD3 inh: 0.1; DDE Tn7 FP inh: 2.7; Tn6 DDE FP: -1.8

Results for CC1(C)CC(=O)C/C(=N/Nc2nc3ccccc3s2)C1 ?
mABHD4 FP: 30.2*; HTRA1 inh: 21.2; TCR CD3 inh: -2.3; DDE Tn7 FP inh: -4.1; Tn6 DDE FP: 5.5; ABHD4 confirm: 26.6

What do the screens show for `COc1ccc2c(/C=N/Nc3ccc(C(=O)O)cc3)c[nH]c2c1`?
mABHD4 FP: 50.0*; HTRA1 inh: 3.2; TCR CD3 inh: 5.2; DDE Tn7 FP inh: 4.3; Tn6 DDE FP: -12.4; ABHD4 confirm: 35.6*

Results for CC1CCN(c2ccc(C(=O)O)cc2NS(=O)(=O)c2ccc(C(C)(C)C)cc2)CC1 ?
mABHD4 FP: 42.1*; DDE Tn7 FP inh: -10.4; Tn6 DDE FP: -1.0; ABHD4 confirm: 51.6*

How did O=C(O)c1cc(N/N=C/c2ccc(-c3ccccc3)cc2)ccc1Cl do in these assays?
mABHD4 FP: 11.1; HTRA1 inh: 10.9; TCR CD3 inh: 5.0; DDE Tn7 FP inh: 12.6; Tn6 DDE FP: 1.1

Results for COc1ccccc1CCNC(C)CCc1ccc(O)cc1 (stereo unspecified) ?
mABHD4 FP: -0.2; HTRA1 inh: 10.6; TCR CD3 inh: 0.2; DDE Tn7 FP inh: -0.2; Tn6 DDE FP: -3.5

Results for CCc1ccc(N2CN=c3s/c(=C\c4ccccc4)c(=O)n3C2)cc1 ?
mABHD4 FP: -3.9; HTRA1 inh: 3.5; TCR CD3 inh: 5.8; DDE Tn7 FP inh: -4.1; Tn6 DDE FP: -2.5

Results for C=CCOc1ccc(CN(C)Cc2nc3cc(C(F)(F)F)ccc3c(=O)[nH]2)cc1 ?
mABHD4 FP: -6.3; HTRA1 inh: -11.3; TCR CD3 inh: -2.7; DDE Tn7 FP inh: 1.1; Tn6 DDE FP: -5.0

Results for CN1CCN(C(c2ccc(F)cc2)c2ccc3cccnc3c2O)CC1 (stereo unspecified) ?
HTRA1 inh: 5.4

How did COc1ccc(/C=C/C(=O)Nc2cccnc2Cl)cc1 do in these assays?
mABHD4 FP: 97.4*; HTRA1 inh: 8.1; TCR CD3 inh: 8.6; DDE Tn7 FP inh: 5.8; Tn6 DDE FP: -1.4; ABHD4 confirm: -4.2

How did COc1cc(C2C(C#N)=C(N)Oc3c2ccc2ccccc32)ccc1OCC(=O)Nc1ccc(C)cc1 (stereo unspecified) do in these assays?
mABHD4 FP: -26.8; HTRA1 inh: -70.9; TCR CD3 inh: -1.5; DDE Tn7 FP inh: -12.6; Tn6 DDE FP: -11.0

How did CCCCNc1c(-c2ccc(Sc3ccc(OC)cc3)cc2)nc2cc(C)ccn12 do in these assays?
mABHD4 FP: 38.9*; HTRA1 inh: 16.6; TCR CD3 inh: -3.6; DDE Tn7 FP inh: -0.4; Tn6 DDE FP: -8.7; ABHD4 confirm: 38.8*

What do the screens show for `CCN(CC)S(=O)(=O)N1CCC(C(=O)NCc2ccc3c(c2)OCO3)CC1`?
mABHD4 FP: 4.2; HTRA1 inh: 5.8; TCR CD3 inh: -4.7; DDE Tn7 FP inh: 6.8; Tn6 DDE FP: 7.5

How did N#CC1=C(N)Oc2cc(N)ccc2C1c1ccccc1Cl (stereo unspecified) do in these assays?
mABHD4 FP: 29.8*; HTRA1 inh: 2.9; TCR CD3 inh: -0.1; DDE Tn7 FP inh: -0.2; Tn6 DDE FP: -11.2; ABHD4 confirm: -4.3

What do the screens show for `N#CC1=C(N)Oc2cc(N)ccc2C1c1ccc(Cl)cc1` (stereo unspecified)?
mABHD4 FP: 4.3; HTRA1 inh: 9.7; TCR CD3 inh: -4.5; DDE Tn7 FP inh: -4.5; Tn6 DDE FP: -0.5

Results for CCOC(=O)NN=C1c2ccccc2-c2ccccc21 ?
mABHD4 FP: -7.4; HTRA1 inh: -8.5; TCR CD3 inh: -3.9; DDE Tn7 FP inh: 1.2; Tn6 DDE FP: -0.3

What do the screens show for `Cc1ccc(NC(=O)CCCN2C(=O)/C(=C/C=C/c3ccccc3)SC2=S)cc1`?
mABHD4 FP: -4.2; HTRA1 inh: -36.8; TCR CD3 inh: 1.3; DDE Tn7 FP inh: -5.1; Tn6 DDE FP: -2.1

Results for CC1SC(=S)N(c2ccc(N(C)C)cc2)C1=O (stereo unspecified) ?
mABHD4 FP: 33.3*; HTRA1 inh: 28.7; TCR CD3 inh: 0.8; DDE Tn7 FP inh: 6.4; Tn6 DDE FP: 3.6; ABHD4 confirm: 24.7

How did COc1ccc2ccccc2c1/C=N/Nc1ccc(Cl)c(C(=O)O)c1 do in these assays?
mABHD4 FP: 36.7*; HTRA1 inh: 6.8; TCR CD3 inh: 9.8; DDE Tn7 FP inh: -3.8; Tn6 DDE FP: -2.2; ABHD4 confirm: 52.1*

What do the screens show for `COC(=O)[C@]12C[C@H](CC(=O)N3CCOCC3)C(=O)N(CCc3ccc(OC)c(OC)c3)C1=C[C@H](C1CCCC1)O[C@@H]2C`?
mABHD4 FP: 4.7; DDE Tn7 FP inh: 0.3; Tn6 DDE FP: -0.8

Results for CO[C@H]1C=CO[C@@]2(C)Oc3c(C)c(O)c4c(O)c(c(C=NN5CCN(C)CC5)c(O)c4c3C2=O)NC(=O)C(C)=CC=C[C@H](C)[C@H](O)[C@@H](C)[C@@H](O)[C@@H](C)[C@H](OC(C)=O)[C@@H]1C ?
mABHD4 FP: 33.0*; HTRA1 inh: 34.2; TCR CD3 inh: -6.0; DDE Tn7 FP inh: -5.4; Tn6 DDE FP: -2.3; ABHD4 confirm: 10.4

Results for COc1ccc(CCNC(=O)c2nn(C)cc2Cl)cc1 ?
mABHD4 FP: 3.0; HTRA1 inh: -2.7; TCR CD3 inh: 0.4; DDE Tn7 FP inh: 7.3; Tn6 DDE FP: -1.3

Results for Cc1cc2nc(CCN(C(=S)NCC(C)C)C3CCCC3)[nH]c2cc1C ?
mABHD4 FP: 42.3*; HTRA1 inh: -42.3; TCR CD3 inh: -6.7; DDE Tn7 FP inh: -2.9; Tn6 DDE FP: -0.6; ABHD4 confirm: 48.2*
